“Also recorded” adds a separate entry of the source. Where two headings read alike, the source gives them in different places.
Key:
[1] = biological target: α-glucosidase (Saccharomyces cerevisiae, EC 3.2.1.20) (Saccharomyces cerevisiae, UniProt P53341); test: Assay of α-glucosidase inhibitory activity; assay type: biochemical; settings: for inhibitory effect on α-glucosidase (in words): 1-deoxynojirimycin as control
α-glucosidase [2] = biological target: T1, α-glucosidase (Saccharomyces cerevisiae, UniProt P53341); test: Fluorescence quenching and UV-Vis absorption spectra of α-glucosidase; assay type: binding; settings: Stern–Volmer analysis and UV-Vis absorption spectra at 298 K
Summary of the method: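 Tryptophan fluorescence was excited at 280 nm and emission recorded at 300–500 nm. Test compound (0–8.0 × 10−5 mol L−1) was added to α-glucosidase (1 U mL−1) and incubated 30 s at 298 K before reading. Data were fitted to the Stern–Volmer equation F0/F = 1 + Kqτ0[Q], with τ0 = 6.2 ns. The same method was run at 273, 298 and 310 K for thermodynamic parameters. UV-Vis spectra (200–600 nm) were taken of enzyme (1.0 × 10−5 mol L−1) with compound at 0–9.0 × 10−5 mol L−1.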

α-glucosidase [3] = biological target: T1, α-glucosidase; test: Inhibitory kinetic analysis; assay type: biochemical
α-glucosidase [4] = biological target: T1, α-glucosidase; settings: reported in the literature; cited from earlier work

T1 sequence (P53341 whole entry): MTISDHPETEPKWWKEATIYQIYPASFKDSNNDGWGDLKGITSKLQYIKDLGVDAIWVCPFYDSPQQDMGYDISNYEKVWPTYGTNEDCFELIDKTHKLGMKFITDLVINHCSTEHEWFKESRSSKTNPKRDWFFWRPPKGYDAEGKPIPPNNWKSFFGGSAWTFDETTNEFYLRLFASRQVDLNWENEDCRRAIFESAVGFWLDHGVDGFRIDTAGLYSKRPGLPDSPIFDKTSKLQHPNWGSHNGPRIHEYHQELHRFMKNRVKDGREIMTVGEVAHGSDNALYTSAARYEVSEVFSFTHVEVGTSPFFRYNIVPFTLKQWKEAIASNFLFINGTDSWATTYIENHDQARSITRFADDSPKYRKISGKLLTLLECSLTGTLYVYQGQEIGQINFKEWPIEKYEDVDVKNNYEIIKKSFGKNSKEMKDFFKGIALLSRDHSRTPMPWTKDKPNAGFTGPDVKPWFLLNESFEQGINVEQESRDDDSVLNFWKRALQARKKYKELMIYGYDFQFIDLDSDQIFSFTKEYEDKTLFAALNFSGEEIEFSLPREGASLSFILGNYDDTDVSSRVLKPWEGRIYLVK
Sequence of α-glucosidase (Saccharomyces cerevisiae, EC 3.2.1.20) (P53341 whole entry): as above

Compound O=c1cc(-c2ccccc2)oc2cc(OCCCCCN3C[C@H](O)[C@@H](O)[C@H](O)[C@H]3CO)cc(O)c12 [compound 4, 5-Hydroxy-2-phenyl-7-((5-((2R,3R,4R,5S)-3,4,5-trihydroxy-2-(hydroxymeth-yl)-piperidin-1-yl)pentyl)oxy)-4H-chromen-4-one] has an IC50 [1] greater than 100000 nM.
In the case of O=c1cc(-c2ccccc2)oc2cc(OCCCCCCCCN3C[C@H](O)[C@@H](O)[C@H](O)[C@H]3CO)cc(O)c12 [compound 5, 5-Hydroxy-2-phenyl-7-((8-((2R,3R,4R,5S)-3,4,5-trihydroxy-2-(hydroxymeth-yl)-piperidin-1-yl)octyl)oxy)-4H-chromen-4-one], the IC50 [1] is reported as 5560 ± 240 nM and the “inhibitory effect on α-glucosidase (in words)” value [1] is reported as “superior inhibition effects compared to 1-deoxynojirimycin”.
In the case of O=c1cc(-c2ccccc2)oc2cc(OCCCCCCCCCCCN3C[C@H](O)[C@@H](O)[C@H](O)[C@H]3CO)cc(O)c12 [compound 6, 5-Hydroxy-2-phenyl-7-((11-((2R,3R,4R,5S)-3,4,5-trihydroxy-2-(hydroxymethyl)-piperidin-1-yl)undecyl)oxy)-4H-chromen-4-one], the IC50 [1] is reported as 510 ± 20 nM, the “inhibitory effect on α-glucosidase (in words)” value [1] is reported as “superior inhibition effects compared to 1-deoxynojirimycin” and the “α-glucosidase inhibitory activity, fold higher than 1-deoxynojirimycin” value ([1]; ratio of IC50 values) is reported as “up to 16 fold”. The fluorescence quenching mechanism (α-glucosidase [2]) was “static fluorescence quenching”, the Ki (α-glucosidase [3]) was 210 nM and the “reversibility of α-glucosidase inhibition” value (α-glucosidase [3]; 0.0, 0.5, 1.0 μM of compound, varying enzyme concentration) was “reversible”. For the same compound, the inhibition type (α-glucosidase [3]; Lineweaver–Burk plot) was “mixed competitive; also recorded: mixed-type inhibitor; also recorded: mixed competition type”.
In the case of OC[C@H]1NC[C@H](O)[C@@H](O)[C@@H]1O [1-Deoxynojirimycin], the “reversibility of α-glucosidase inhibition” value (α-glucosidase [4]) is given as “reversibly inhibit”.
